Measurements reported in the RNAGym collection of RNA variant scans (doi:10.1126/science.aae0568).
This sample holds only a part of the variants without activity.

B1: tRNA (parent)
chain: GUUCCGUUGGCGUAAUGGUAACGCGUCUCCCUCCUAAGGAGAAGACUGCGGGUUCGAGUCCCGUACGGAACG

Variants of: B1
Assay: yeast fitness relative to wild type (ratio to wild type); higher = fitter; tRNA-Arg(CCU), competitive growth, 37 C, YPD
Summary of the method: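 A pool of Saccharomyces cerevisiae strains, each with a tRNA-Arg(CCU) gene variant at the native genomic locus, was competed in YPD at 37°C for 24 hours across six parallel replicates. The variants had been chemically synthesised at a 3% per-site mutation rate over 69 sites, and gene amplicons before and after competition were read by 100-nucleotide paired-end sequencing. Darwinian fitness relative to wild type rested on changes in genotype frequencies. Genotypes required ≥ 100 starting reads, and estimates < 0.5 were set to 0.5.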

Row | Variant | yeast fitness
1 | C34U A37U C66U | ≤ 0.5
2 | C34U A37U G41A G50C | ≤ 0.5
3 | C34U A37U G58C | 0.543
4 | C34U A37U G58C C62A | 0.736
5 | C34U A40C | 0.613
6 | C34U A40C A42C G48A | ≤ 0.5
7 | C34U A40C A43G | 0.513
8 | C34U A40C C62U | 0.507
9 | C34U A40C G68C | ≤ 0.5
10 | C34U A40G A69U | 0.574
11 | C34U A40G C46A C49G A65G | ≤ 0.5
12 | C34U A40G C55G | ≤ 0.5
13 | C34U A40G U47C | ≤ 0.5
14 | C34U A40G U54C A57G | ≤ 0.5
15 | C34U A40U C61G | ≤ 0.5
16 | C34U A42C | 0.664
17 | C34U A42C A43U | ≤ 0.5
18 | C34U A42C G56C | ≤ 0.5
19 | C34U A42U | 0.74
20 | C34U A42U C66U | ≤ 0.5
21 | C34U A43G | 0.789
22 | C34U A57G | 0.737
23 | C34U A57U | ≤ 0.5
24 | C34U A65U | 0.574

Row | Variant | yeast fitness
25 | C34U A69U | 0.667
26 | C34U A70C | 0.73
27 | C34U A70G | 0.803
28 | C34U A70U | 0.662
29 | C34U C46G A69U | 0.576
30 | C34U C46G G58C C60U C66G | ≤ 0.5
31 | C34U C46U A69G A70U | ≤ 0.5
32 | C34U C46U U64A | 0.642
33 | C34U C49A G56C C62A A65C | 0.519
34 | C34U C49G G52C C55U C62G | 0.75
35 | C34U C49U | 0.866
36 | C34U C49U A65C | 0.612
37 | C34U C49U A69U | 0.607
38 | C34U C49U C55U G67A | ≤ 0.5
39 | C34U C49U C61U | 0.512
40 | C34U C55G | 0.56
41 | C34U C60G A69G | ≤ 0.5
42 | C34U C60U | 0.563
43 | C34U C61A | 0.563
44 | C34U C61G A65C C66G | ≤ 0.5
45 | C34U C62G C66G G67U | ≤ 0.5
46 | C34U C62U | 0.673
47 | C34U C66A | ≤ 0.5
48 | C34U C66U G67A | ≤ 0.5

Row | Variant | yeast fitness
49 | C34U G38A G56A | 0.611
50 | C34U G39A G48C A65U | ≤ 0.5
51 | C34U G39C | 0.571
52 | C34U G39C A45G | ≤ 0.5
53 | C34U G39C A69U | ≤ 0.5
54 | C34U G39C C66U | ≤ 0.5
55 | C34U G39C G50A | 0.557
56 | C34U G41A | 0.606
57 | C34U G44A A65G | ≤ 0.5
58 | C34U G44C U47G | 0.659
59 | C34U G44C U47G A65C C66G | ≤ 0.5
60 | C34U G44C U47G A65G | ≤ 0.5
61 | C34U G48A C49G | 0.563
62 | C34U G50A G56C | 0.662
63 | C34U G50A U59C C62A U64A | ≤ 0.5
64 | C34U G50C | 0.528
65 | C34U G51C G58C | ≤ 0.5
66 | C34U G51U C60U C62U A65C A69G | ≤ 0.5
67 | C34U G51U U54A C60U A65C | ≤ 0.5
68 | C34U G52C A70U | ≤ 0.5
69 | C34U G52C C55U G58A | ≤ 0.5
70 | C34U G56A | 0.798
71 | C34U G58A A65U | 0.618
72 | C34U G58C C62G G67A | ≤ 0.5

Row | Variant | yeast fitness
73 | C34U G67A | 0.744
74 | C34U G68C | 0.773
75 | C34U U35C | 0.607
76 | C34U U35C A40C | ≤ 0.5
77 | C34U U35G G38A C62U A65C G67A | ≤ 0.5
78 | C34U U54A | ≤ 0.5
79 | C34U U54C C61A | ≤ 0.5
80 | C34U U59A | 0.762
81 | U35A A36C C66A | ≤ 0.5
82 | U35A A36U G39A | 0.567
83 | U35A A37G A43U A45C C61U | ≤ 0.5
84 | U35A A37G C49A | ≤ 0.5
85 | U35A A37U G52A U59C C66A G67A | ≤ 0.5
86 | U35A A40U A57U | 0.625
87 | U35A A40U C46G U53A | ≤ 0.5
88 | U35A A42C | 0.643
89 | U35A A42C C46U C66U G67C | ≤ 0.5
90 | U35A A42U A43U U59G | 0.541
91 | U35A A43C C49A | 0.566
92 | U35A A43G | 0.624
93 | U35A A45C | 0.576
94 | U35A A45C G56A | 0.636
95 | U35A A45C G68U | ≤ 0.5
96 | U35A A57C C62U | ≤ 0.5

Row | Variant | yeast fitness
97 | U35A A57U C61U | ≤ 0.5
98 | U35A A57U C66G | ≤ 0.5
99 | U35A A57U U59C | ≤ 0.5
100 | U35A A65G | 0.751
101 | U35A A69U | 0.806
102 | U35A C46A C49G G52A | 0.572
103 | U35A C46A C49G G52A C60U | 0.661
104 | U35A C46A C55A A69U | ≤ 0.5
105 | U35A C46G C49U | 0.527
106 | U35A C49G C60A | ≤ 0.5
107 | U35A C49U | 0.761
108 | U35A C60A A65U A70G | ≤ 0.5
109 | U35A C60G C62G G68A | ≤ 0.5
110 | U35A C60G G63A | 0.503
111 | U35A C61G | ≤ 0.5
112 | U35A C66G | 0.599
113 | U35A G38A C61G | ≤ 0.5
114 | U35A G38C | 0.527
115 | U35A G41A C55U | 0.539
116 | U35A G44A | 0.715
117 | U35A G52A | 0.532
118 | U35A G58A G67C | ≤ 0.5
119 | U35A U54C C61G | 0.645
120 | U35A U59C C62U C66U | 0.645

Row | Variant | yeast fitness
121 | U35C A36G | 0.931
122 | U35C A36U G38A C46A U54C | ≤ 0.5
123 | U35C A37C C55A C60G G63C | ≤ 0.5
124 | U35C A37U C46G U54C C61A | ≤ 0.5
125 | U35C A40C | 0.795
126 | U35C A40G | 0.711
127 | U35C A42C | 0.819
128 | U35C A42C G50A | ≤ 0.5
129 | U35C A42C U64A | ≤ 0.5
130 | U35C A42U | 0.819
131 | U35C A43C | 0.927
132 | U35C A43C C55G A65U | ≤ 0.5
133 | U35C A43G | 0.783
134 | U35C A43U | 0.971
135 | U35C A43U U47A | ≤ 0.5
136 | U35C A45G | 0.773
137 | U35C A45G C62A | ≤ 0.5
138 | U35C A45U C49A | 0.594
139 | U35C A65C | 0.807
140 | U35C C46A A70U | 0.767
141 | U35C C46A C49A | ≤ 0.5
142 | U35C C46U A69U | 0.832
143 | U35C C55U C62A | 0.527
144 | U35C C60G | 0.602

Row | Variant | yeast fitness
145 | U35C C62U | 0.882
146 | U35C C66G | 0.657
147 | U35C C66U | 0.781
148 | U35C G39A | 0.886
149 | U35C G39A U53A | 0.567
150 | U35C G41C A65C | ≤ 0.5
151 | U35C G44A A57U C66G | ≤ 0.5
152 | U35C G44A C46G G50C U53A C66A | ≤ 0.5
153 | U35C G44C | 0.88
154 | U35C G50A | 0.927
155 | U35C G50A C55U | ≤ 0.5
156 | U35C G50C | 0.703
157 | U35C G50C U54A | ≤ 0.5
158 | U35C G51U | 0.527
159 | U35C G52A | 0.658
160 | U35C G52C G67C | 0.533
161 | U35C G58A C60U | ≤ 0.5
162 | U35C G63A | 0.614
163 | U35C G68A | 0.67
164 | U35C G68C | 0.644
165 | U35C G68U | 0.657
166 | U35C U53A | 0.56
167 | U35C U59A A70C | ≤ 0.5
